Active and inactive are the calls of the source. No cut-off for these calls is given here.
How the values were obtained:
[1] = system: Mus musculus; assay: Antitumor activity against mouse advanced Lewis lung carcinoma allografted in BDF1 mouse assessed as disease cure at 52 mg/kg, ip administered as single dose on 7th day post-tumor implantation measured for 80 days post-drug treatment; format: functional, organism-based; parameters: dose 52 mg/kg
In short: (§1)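 BDF1 mice (C57Blk/6 × DBA/2) implanted sc by trocar with Lewis lung tumor fragments of about 40 mg, taken only from bacteriologically sterile donor tumors. Mice bearing tumors of about 400 mg (day 6-7) were selected. Each received a single ip dose on day 7, at or below the LD10 in normal mice. Groups were of 10 mice. Tumor weight was taken from calipers as w = ab²/2, measured at least twice weekly. Matched non-tumor mice served as toxicity controls.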

[2] = Antitumor activity against mouse advanced Lewis lung carcinoma allografted in BDF1 mouse assessed as increase in host life span at 52 mg/kg, ip administered as single dose on 7th day post-tumor implantation; format: functional; settings: route intraperitoneal
In short: (§2)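 BDF1 mice (C57Blk/6 × DBA/2) implanted sc by trocar with about 40 mg Lewis lung tumor fragments from bacteriologically sterile donors. Advanced-disease groups held tumors of about 400 mg by day 6-7, sized by caliper (w = ab²/2). Single ip injection on day 7, in water or saline vehicle, at or below the LD10 in normal mice. Tumors measured at least twice weekly.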

[3] = system: Mus musculus; assay: Antitumor activity against mouse advanced Lewis lung carcinoma allografted in ip dosed BDF1 mouse assessed as complete regression of established tumor administered as single dose on day 6 or 7 post-tumor implantation; format: functional, organism-based; in short: as §1
[4] = system: Mus musculus; assay: Antitumor activity against mouse advanced Lewis lung carcinoma allografted in ip dosed BDF1 mouse assessed as disease cure administered as single dose on day 6 or 7 post-tumor implantation; format: functional, organism-based; in short: as §1
[5] = system: Mus musculus; assay: Antitumor activity against mouse advanced Lewis lung carcinoma allografted in BDF1 mouse assessed as disease cure at 41 mg/kg, ip administered as single dose on 7th day post-tumor implantation measured for 80 days post-drug treatment; format: functional, organism-based; parameters: dose 41 mg/kg; in short: as §1
[6] = system: Mus musculus; assay: Antitumor activity against mouse advanced Lewis lung carcinoma allografted in BDF1 mouse assessed as disease cure at 27 mg/kg, ip administered as single dose on 7th day post-tumor implantation measured for 80 days post-drug treatment; format: functional, organism-based; parameters: dose 27 mg/kg; in short: as §1
[7] = Antitumor activity against mouse advanced Lewis lung carcinoma allografted in BDF1 mouse assessed as increase in host life span at 41 mg/kg, ip administered as single dose on 7th day post-tumor implantation; format: functional; settings: route intraperitoneal; in short: as §2
[8] = Antitumor activity against mouse advanced Lewis lung carcinoma allografted in BDF1 mouse assessed as increase in host life span at 27 mg/kg, ip administered as single dose on 7th day post-tumor implantation; format: functional; settings: route intraperitoneal; in short: as §2
[9] = system: Mus musculus; assay: Antitumor activity against mouse advanced Lewis lung carcinoma allografted in BDF1 mouse assessed as complete regression of established tumor at 41 mg/kg, ip administered as single dose on 7th day post-tumor implantation; format: functional, organism-based; parameters: dose 41 mg/kg; in short: as §1
[10] = system: Mus musculus; assay: Antitumor activity against mouse advanced Lewis lung carcinoma allografted in BDF1 mouse assessed as complete regression of established tumor at 27 mg/kg, ip administered as single dose on 7th day post-tumor implantation; format: functional, organism-based; parameters: dose 27 mg/kg; in short: as §1
[11] = Antitumor activity against mouse advanced Lewis lung carcinoma allografted in ip dosed BDF1 mouse assessed as increase in host lifespan administered as single dose on day 6 or 7 post-tumor implantation; format: functional
In short: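 Advanced Lewis lung model: about 40 mg fragments implanted sc by trocar into BDF1 mice, and mice with tumors of about 400 mg (day 6-7) selected. Tumor weight from calipers, w = ab²/2. Agent given as one ip dose in distilled water or physiological saline. Nontumor-bearing mice received matching doses as toxicity controls.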

[12] = system: Mus musculus; assay: Antitumor activity against mouse advanced Lewis lung carcinoma allografted in BDF1 mouse assessed as disease cure at 90 mg/kg, ip administered as single dose on 7th day post-tumor implantation measured for 80 days post-drug treatment; format: functional, organism-based; parameters: dose 90 mg/kg; in short: as §1
[13] = Antitumor activity against mouse advanced Lewis lung carcinoma allografted in BDF1 mouse assessed as increase in host life span at 90 mg/kg, ip administered as single dose on 7th day post-tumor implantation; format: functional; settings: route intraperitoneal; in short: as §2
[14] = system: Mus musculus; assay: Antitumor activity against mouse advanced Lewis lung carcinoma allografted in BDF1 mouse assessed as disease cure at 50 mg/kg, ip administered as single dose on 7th day post-tumor implantation measured for 80 days post-drug treatment; format: functional, organism-based; parameters: dose 50 mg/kg; in short: as §2
[15] = system: Mus musculus; assay: Antitumor activity against mouse advanced Lewis lung carcinoma allografted in BDF1 mouse assessed as disease cure at 40 mg/kg, ip administered as single dose on 7th day post-tumor implantation measured for 80 days post-drug treatment; format: functional, organism-based; parameters: dose 40 mg/kg; in short: as §2
[16] = Antitumor activity against mouse advanced Lewis lung carcinoma allografted in BDF1 mouse assessed as increase in host life span at 50 mg/kg, ip administered as single dose on 7th day post-tumor implantation; format: functional; settings: route intraperitoneal; in short: as §2
[17] = Antitumor activity against mouse advanced Lewis lung carcinoma allografted in BDF1 mouse assessed as increase in host life span at 40 mg/kg, ip administered as single dose on 7th day post-tumor implantation; format: functional; settings: route intraperitoneal; in short: as §2
[18] = system: Mus musculus; assay: Antitumor activity against mouse advanced Lewis lung carcinoma allografted in BDF1 mouse assessed as disease cure at 67 mg/kg, ip administered as single dose on 7th day post-tumor implantation measured for 80 days post-drug treatment; format: functional, organism-based; parameters: dose 67 mg/kg; in short: as §1
[19] = Antitumor activity against mouse advanced Lewis lung carcinoma allografted in BDF1 mouse assessed as increase in host life span at 67 mg/kg, ip administered as single dose on 7th day post-tumor implantation; format: functional; settings: route intraperitoneal; in short: as §2

For `CC1(C)CCC(NC(=O)N(CCF)N=O)CC1`, the Activity [1] was “inactive”, the ILS at 52 mg/kg [2] was 100% and the inhibition [3] was “Active”. For the same compound, the Activity [4] was “inactive”.

In the case of `O=NN(CCF)C(=O)NC1CSCSC1`, the Activity [5] is reported as “inactive”, the Activity [6] is reported as “inactive” and the ILS at 41 mg/kg [7] is reported as 21%. For the same compound, the ILS at 27 mg/kg [8] was 40%, the inhibition [9] was “inactive” and the inhibition [10] was “inactive”. The inhibition [3] was “inactive”, the Activity [4] was “inactive” and the ILS [11] was greater than 25%.

In the case of `O=NN(CCCl)C(=O)N[C@H]1CCCC[C@H]1Cl` (relative stereo), the Activity [12] is reported as “inactive”, the ILS at 90 mg/kg [13] is reported as 62% and the Activity [4] is reported as “inactive”. It also gave an ILS [11] greater than 25%.

In the case of `O=NN(CCCl)C(=O)NC1CCCCC1` [LOMUSTINE], the Activity [14] is reported as “inactive”, the Activity [15] is reported as “inactive” and the ILS at 50 mg/kg [16] is reported as 15%. The ILS at 40 mg/kg [17] was 31%, the inhibition [3] was “Active” and the Activity [4] was “inactive”.

With `CC[C@H]1CC[C@H](NC(=O)N(CCCl)N=O)CC1` the Activity [18] was “inactive”, the ILS at 67 mg/kg [19] was 17% and the inhibition [3] was “Active”. The Activity [4] was “inactive”.

— ChEMBL document CHEMBL3271979, “Inhibition of solid tumors by nitrosoureas. 1. Lewis lung carcinoma” (1977)
